Reference: publication PMC3198121 (Journal of Medicinal Chemistry, 2011)

Columns and labels:
Format in all cases: cell-based
[1] = biological target: T1, GPR35 (Homo sapiens, UniProt Q9HC97); assay: DMR agonist assay in HT-29 cells; settings: for agonist type in DMR assay: compared to zaprinast; for fold decrease in potency relative to 16a: compared with compound 16a
[2] = biological target: T1, GPR35; assay: DMR agonist assay after shRNA knockdown of GPR35 in HT29; settings: all compounds at 10 μM; n = 4; mock transfection as control
Method in brief: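 HT29 cells seeded at 5000/well on biosensor plates, 24 h at 37 °C, then transiently transfected (Effectene, 0.05 μg plasmid DNA) with GPR35 shRNA in GFP-expressing pGFP-V-RS vector or control plasmid. Medium was renewed next day. About 48 h post-transfection, cells were washed into HBSS (20 mM Hepes, pH 7.1) and equilibrated 1 h at 26 °C. Label-free DMR was recorded kinetically after a 2 min baseline and compound addition.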

[3] = biological target: T1, GPR35; assay: Tango β-arrestin translocation gene reporter assay in Tango GPR35-bla U2OS cells; settings: for agonist type in Tango β-arrestin translocation assay: compared to zaprinast; for Tango assays % zaprinast: efficacy relative to zaprinast, Tango GPR35-bla U2OS cells
[4] = biological target: T1, GPR35; settings: HT29; for blockage of the compound-induced DMR by compound 17: compound 17 at 64 μM
[5] = biological target: T1, GPR35; assay: Receptor internalization assay in HT29; settings: HT-29; 1 μM 16a, 10 μM 15a; 1 h at 37 °C
Method in brief: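 HT29 cells seeded at 10000/well on chamber slides, 24 h at 37 °C, then exposed to compound or matching DMSO for 1 h at 37 °C. Cells were fixed in 4% formaldehyde for 15 min and blocked/permeabilized for 2 h (goat serum, BSA, Triton X-100). Staining used anti-GPR35 T-14 (intracellular epitope, 1:500, 24 h), then Alexa Fluor 594 anti-goat (1:500, 1 h RT), with DAPI nuclei. Read by confocal imaging.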

[6] = biological target: T1, GPR35; settings: zaprinast 1 μM in DMSO treated cells; n = 90

T1 sequence (Q9HC97 whole entry): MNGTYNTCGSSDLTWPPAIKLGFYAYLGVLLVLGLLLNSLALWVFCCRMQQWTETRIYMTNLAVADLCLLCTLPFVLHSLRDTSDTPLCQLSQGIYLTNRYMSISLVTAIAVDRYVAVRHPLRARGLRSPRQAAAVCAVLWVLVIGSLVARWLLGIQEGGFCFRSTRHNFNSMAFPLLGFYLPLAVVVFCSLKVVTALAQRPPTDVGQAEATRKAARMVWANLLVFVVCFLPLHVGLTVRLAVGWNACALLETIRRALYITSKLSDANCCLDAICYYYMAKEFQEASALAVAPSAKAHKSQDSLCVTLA

SMILES | effect of shRNA knockdown of GPR35 on the compound-induced DMR [2] | response in Tango assay [3] | agonist type in Tango β-arrestin translocation assay [3] | blockage of the compound-induced DMR by compound 17 [4] | also measured
O=C(O)c1cc2sccc2s1 [Compound 10, Thieno[3,2-b]thiophene-2-carboxylic Acid] | – | detectable responses | partial agonists | – | fold decrease in potency relative to 16a ([1]; DMR EC50): over 600 fold
CCCCCCc1c(C(=O)O)sc2ccsc12 [Compound 11, 3-Hexylthieno[3,2-b]thiophene-2-carboxylic Acid] | – | detectable responses | partial agonists | only partially suppressed | fold decrease in potency relative to 16a ([1]; DMR EC50): about 54 fold
CCCCCCc1csc2cc(C(=O)O)sc12 [Compound 12, 6-Hexylthieno[3,2-b]thiophene-2-carboxylic Acid] | – | detectable responses | partial agonists | – | –
Cc1csc2c1sc1cc(C(=O)O)sc12 [Compound 13, 5-Methyldithieno[3,2-b:2′,3′-d]thiophene-2-carboxylic Acid] | significantly attenuated | detectable responses | partial agonists | only partially suppressed | –
CCOC(=O)c1sc2c(Br)csc2c1C [Compound 15a, Ethyl 6-Bromo-3-methylthieno[3,2-b]thiophene-2-carboxylate] | – | – | – | – | internalization of endogenous GPR35 [5]: unable to trigger receptor internalization
Cc1c(C(=O)O)sc2c(Br)csc12 [Compound 16a, 6-Bromo-3-methylthieno[3,2-b]thiophene-2-carboxylic Acid] | significantly attenuated | dose-dependent and saturable responses | full agonist | – | internalization of endogenous GPR35 [5]: significant internalization; agonist type in DMR assay [1]: full agonist
CCCCCCCCc1c(C(=O)O)sc2c(Br)csc12 [Compound 16b, 6-Bromo-3-octylthieno[3,2-b]thiophene-2-carboxylic Acid] | – | detectable responses | partial agonists | – | –
CCCCCCCCCCCc1c(C(=O)O)sc2c(Br)csc12 [Compound 16c, 6-Bromo-3-undecylthieno[3,2-b]thiophene-2-carboxylic Acid] | – | dose-dependent and saturable responses | partial agonists | – | –
COC(=O)c1cnn(-c2ccc(F)cc2F)c1/C=N/NC(=S)NC(C)(C)C [Compound 17, methyl-5-[(tert-butylcarbamothioylhydrazinylidene)methyl]-1-(2,4-difluorophenyl)-pyrazole-4-carboxylate, reference compound] | – | – | – | – | DMR agonist activity in HT-29 [1]: did not lead to any detectable DMR; blockage of the zaprinast DMR by compound 17 ([4]; compound 17 at 64 μM (highest dose)): almost completely blocked
CCCOc1ccccc1-c1nc2[nH]nnc2c(=O)[nH]1 [zaprinast, reference compound] | significantly attenuated | – | – | – | DMR assays % zaprinast ([1]; efficacy relative to zaprinast, HT-29, DMR amplitude at 8 min post stimulation): 100 ± 5%; DMR amplitude, maximal response ([1]; zaprinast 1 μM (saturating dose), about 8 min poststimulation, n = 32): 246 ± 11 pm; zaprinast DMR amplitude in the desensitization step (positive control) [6]: 238 ± 25 pm; Tango assays % zaprinast [3]: 100 ± 7%

Continued, in another order:

effect of shRNA knockdown of GPR35 on the compound-induced DMR [2] | response in Tango assay [3] | agonist type in Tango β-arrestin translocation assay [3] | blockage of the compound-induced DMR by compound 17 [4] | SMILES | also measured
significantly attenuated | dose-dependent and saturable responses | partial agonist | – | CC1=C(C#N)C(=C(C#N)C#N)OC1(C)c1ccc(Cl)c(Cl)c1 (centres unmarked) [Compound 1, 2-(3-cyano-5-(3,4-dichlorophenyl)-4,5-dimethylfuran-2(5H)-ylidene)malononitrile] | agonist type in DMR assay [1]: full agonist
– | dose-dependent and saturable responses | partial agonists | – | CC1=C(C#N)C(=C(C#N)C#N)OC1(c1ccccc1)C(F)(F)F (centres unmarked) [Compound 3, 2-(3-cyano-4-methyl-5-phenyl-5-(trifluoromethyl)furan-2(5H)-ylidene)malononitrile] | –
– | – | – | only partially suppressed | CC1=C(C#N)C(=C(C#N)C#N)OC1(C)c1ccc(Cl)c(Cl)c1Cl (centres unmarked) [Compound 5, 2-(3-cyano-4,5-dimethyl-5-(2,3,4-trichlorophenyl)furan-2(5H)-ylidene)malononitrile] | fold decrease in potency to trigger DMR signal relative to 1 ([1]; DMR EC50, compared with compound 1): 350 fold
– | detectable responses | partial agonists | only partially suppressed | CC1=C(C#N)C(=C(C#N)C#N)OC12CCCCC2 [Compound 7, 2-(3-cyano-4-methyl-1-oxaspiro[4.5]dec-3-en-2-ylidene)malononitrile] | Tango assays % zaprinast [3]: weak
– | – | – | only partially suppressed | CC1=C(C#N)C(=C(C#N)C#N)OC1(C)c1ccc(F)cc1F (centres unmarked) [Compound 8, 2-(3-cyano-5-(2,4-difluorophenyl)-4,5-dimethylfuran-2(5H)-ylidene)malononitrile] | –
significantly attenuated | detectable responses | partial agonists | – | CC1=C(C#N)C(=C(C#N)C#N)OC1(C)C [Compound 9, 2-(3-Cyano-4,5,5-trimethylfuran-2(5H)-ylidene)malononitrile] | Tango assays % zaprinast [3]: weak
